Reference: ChEMBL document CHEMBL3352390, “Selective CB2 receptor agonists. Part 2: Structure-activity relationship studies and optimization of proline-based compounds” (Bioorg Med Chem Lett, 2015)

Experiments:
[1] = Permeability from apical to basolateral side of human Caco2 cells; assay type: ADME, cell-based; conditions: Caco-2, read-out: permeability
[2] = Permeability from basolateral to apical side of human Caco2 cells; assay type: ADME, cell-based; conditions: Caco-2, read-out: permeability
[3] = Volume of distribution at steady state in Wistar Han rat at 1 mg/kg, iv; assay type: ADME, organism-based; set-up: dose 1 mg/kg, route intravenous; conditions: in vivo, read-out: Vdss
Outline: (§1)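 Wistar Han or Sprague Dawley rats given 1 mg/kg iv as a solution or 5 mg/kg po as a suspension. Plasma taken at several time points and quantified by HPLC-MS/MS. Parameters derived by non-compartmental analysis.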

[4] = Ratio of drug uptake in brain to plasma of Wistar Han rat; assay type: ADME; conditions: brain and plasma, read-out: BPR
[5] = Mean residence time in Wistar Han rat at 1 mg/kg, iv; assay type: ADME, organism-based; set-up: dose 1 mg/kg, route intravenous; conditions: in vivo; outline: as §1
[6] = Oral bioavailability in Wistar Han rat at 10 mg/kg; assay type: ADME, organism-based; conditions: in vivo
Outline: (§2)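 Wistar Han rats dosed orally with a suspension, at 10 mg/kg or 10 µmol/kg. Plasma taken at several time points and quantified by HPLC-MS/MS. Bioavailability derived by non-compartmental analysis.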

[7] = Oral bioavailability in Wistar Han rat at 5 mg/kg; assay type: ADME, organism-based; conditions: in vivo; outline: as §1
[8] = Mean residence time in Wistar Han rat at […], iv; assay type: ADME, organism-based; conditions: in vivo
[9] = Volume of distribution at steady state in Wistar Han rat at […], iv; assay type: ADME, organism-based; conditions: in vivo, read-out: Vdss
[10] = Oral bioavailability in Wistar Han rat at 10 umol/kg; assay type: ADME, organism-based; conditions: in vivo; outline: as §2

Row | SMILES | Papp A→B [1] [×10⁻⁶ cm/s] | Papp B→A [2] [×10⁻⁶ cm/s] | Vd [3] [L/kg] | Kp [4] | MRT [5] [h] | bioavailability [6] [%] | bioavailability [7] [%] | MRT [8] [h] | Vd [9] [L/kg] | bioavailability [10] [%]
1 | CC(C)(C)c1cc(NC(=O)[C@@H]2CCC(=O)N2c2ccc(Cl)cc2)on1 | 11 | 23 | 4.5 | 0.41 | 1.3 | 44 |  |  |  | 
2 | CC(C)(C)c1cc(NC(=O)[C@@H]2CCCN2c2ccc(Cl)cc2)no1 | 24 | 18 | 7.9 |  | 1 |  | 5 |  |  | 
3 | CC(C)(C)c1cc(NC(=O)[C@@H]2C[C@@H](O)CN2CC2CCOCC2)on1 (relative stereo) |  |  |  |  |  |  |  | 0.34 | 1.3 | 18
4 | CC(C)(C)c1cc(NC(=O)[C@@H]2CCC(=O)N2c2ccc(C(F)(F)F)cc2)on1 | 14 | 7.5 |  | 0.9 |  |  |  | 6 | 3.8 | 88
